The RNAGym collection of RNA variant scans (doi:10.1126/science.aae0568)
Variants at the floor of the assay were thinned out.

B1: tRNA (parent)
chain: GUUCCGUUGGCGUAAUGGUAACGCGUCUCCCUCCUAAGGAGAAGACUGCGGGUUCGAGUCCCGUACGGAACG

Variants of: B1
Experiment: yeast fitness relative to wild type (ratio to wild type); higher = fitter; tRNA-Arg(CCU), competitive growth, 37 C, YPD
Summary of the method: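 Amplicons of the tRNA-Arg(CCU) gene were sequenced, 100-nucleotide paired-end, from the start population and from each end population of a pooled yeast competition. The competition, in six parallel replicates, lasted 24 hours in YPD at 37°C. Fitness relative to wild type was calculated from changes in genotype frequencies. Genotypes had to have ≥ 100 starting reads, and estimates < 0.5 were set to 0.5.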

Variant | yeast fitness
GUUCCGUUGGCGUAAUGGUAACGCGUCUCCCUCCUAAGGGGAAGACUGCGGGUUCGAGUCCCGUACGGACCG [A40G A70C] | 0.946
GUUCCGUUGGCGUAAUGGUAACGCGUCUCCCUCCUAAGGCGAAGACCGCGGGUUCGAGUCCCGUACGGAACG [A40C U47C] | 0.904
GUUCCGUUGGCGUAAUGGUAACGCGUCUCCCUCCUAAGGUGCAGACUGCGGGUUCGAGUCCUGUACGAAACG [A40U A42C C62U G68A] | ≤ 0.5
GUUCCGUUGGCGUAAUGGUAACGCGUCUCCCUCCUAAGGCGAAGACUGCGGGUUCGAGUCCCGUACGCAACG [A40C G68C] | 0.641
GUUCCGUUGGCGUAAUGGUAACGCGUCUCCCUCCUAAGGCGAAGACUGCGGGUUCGAGUCCCGUACGUAACG [A40C G68U] | 0.788
GUUCCGUUGGCGUAAUGGUAACGCGUCUCCCUCCUAAGGGGAAGACUGCGGGUUCCAGUCCCGUACGGAACG [A40G G56C] | 0.725
GUUCCGUUGGCGUAAUGGUAACGCGUCUCCCUCCUAAGGUGAAGUCUGUGGGUUCGAGUCCCGUACGGAACG [A40U A45U C49U] | 0.63
GUUCCGUUGGCGUAAUGGUAACGCGUCUCCCUCCUAAGGCCAAGACUGAGGGUUCGAGUCCCGUACGCAACG [A40C G41C C49A G68C] | ≤ 0.5
GUUCCGUUGGCGUAAUGGUAACGCGUCUCCCUCCUAAGGGGAAAACUGCGGGUUCGAGUCCCGUACGGAGCG [A40G G44A A70G] | 0.567
GUUCCGUUGGCGUAAUGGUAACGCGUCUCCCUCCUAAGGUGAAGACUGCGGGUUCGAGUCGCGUACGCAACG [A40U C61G G68C] | 0.571
GUUCCGUUGGCGUAAUGGUAACGCGUCUCCCUCCUAAGGCGAAGACUGCGGCUUCGAGUCCCGUACAGAACG [A40C G52C G67A] | 0.55
GUUCCGUUGGCGUAAUGGUAACGCGUCUCCCUCCUAAGGGGAACACUGCGGGUUCGAGUCCCGUACGGAACG [A40G G44C] | 0.676
GUUCCGUUGGCGUAAUGGUAACGCGUCUCCCUCCUAAGGGGAAGACUGCGGGUUCGAGUCCCGUACGUAACG [A40G G68U] | 0.857
GUUCCGUUGGCGUAAUGGUAACGCGUCUCCCUCCUAAGGUGAAGACUGCGGGUUUGAGUCGCGUACGGAACG [A40U C55U C61G] | 0.507
GUUCCGUUGGCGUAAUGGUAACGCGUCUCCCUCCUAAGGUGCAAACUGCGAGUUCGAGUCCCGUGCGGAACG [A40U A42C G44A G51A A65G] | 0.542
GUUCCGUUGGCGUAAUGGUAACGCGUCUCCCUCCUAAGGGGAAGACUGUGGGUUCGAGUCCCGUACGGAACG [A40G C49U] | 0.883
GUUCCGUUGGCGUAAUGGUAACGCGUCUCCCUCCUAAGGCGAAGACUCCGGGUUCGAGCCCCGUACGGAACG [A40C G48C U59C] | ≤ 0.5
GUUCCGUUGGCGUAAUGGUAACGCGUCUCCCUCCUAAGGCGAAGAUUGCGGGUUCGAGUCCCGUGCGCAACG [A40C C46U A65G G68C] | 0.59
GUUCCGUUGGCGUAAUGGUAACGCGUCUCCCUCCUAAGGGGAGGACUGCGGGUUUGAGUCCCGUACGGAACG [A40G A43G C55U] | 0.565

Variant | yeast fitness
GUUCCGUUGGCGUAAUGGUAACGCGUCUCCCUCCUAAGGGGAAGACUGCGGCUUCGAGUCCCGUAGGGAACG [A40G G52C C66G] | ≤ 0.5
GUUCCGUUGGCGUAAUGGUAACGCGUCUCCCUCCUAAGGCGAAGACUGUGGGUUCGAGUCCCGUACGGCACG [A40C C49U A69C] | 0.592
GUUCCGUUGGCGUAAUGGUAACGCGUCUCCCUCCUAAGGGGAAGCCUGCGGGUUCGAGUACCGUACGGAACG [A40G A45C C60A] | ≤ 0.5
GUUCCGUUGGCGUAAUGGUAACGCGUCUCCCUCCUAAGGCGGAGACCGCGGGUUAGAGUCCCGUACGGAACG [A40C A42G U47C C55A] | 0.587
GUUCCGUUGGCGUAAUGGUAACGCGUCUCCCUCCUAAGUAGAGGACUGCGGGUUCGAGUCCCGUACGGAACG [G39U A43G] | 0.811
GUUCCGUUGGCGUAAUGGUAACGCGUCUCCCUCCUAAGGUGAAGACUGCGGGUUCGAGUCGCGUACGCAGCG [A40U C61G G68C A70G] | ≤ 0.5
GUUCCGUUGGCGUAAUGGUAACGCGUCUCCCUCCUAAGUAGAAGCCUGCGGGUUCGAGUCCCGUACGGAACG [G39U A45C] | 0.851
GUUCCGUUGGCGUAAUGGUAACGCGUCUCCCUCCUAAGGCGAAGACUGCGAGUUCGAGUCUCGUACGGCACG [A40C G51A C61U A69C] | 0.618
GUUCCGUUGGCGUAAUGGUAACGCGUCUCCCUCCUAAGGCGAAGACUGGGGGUUCGAGUCCCGUACGGAACG [A40C C49G] | 0.804
GUUCCGUUGGCGUAAUGGUAACGCGUCUCCCUCCUAAGGCGAAGACUGCGGGUUCGAGUACCGUAUGGAACG [A40C C60A C66U] | ≤ 0.5
GUUCCGUUGGCGUAAUGGUAACGCGUCUCCCUCCUAAGCAGAAGACUGCGGGUUCGAGAGCCGUACGGAACG [G39C U59A C60G] | 0.541
GUUCCGUUGGCGUAAUGGUAACGCGUCUCCCUCCUAAGGCGAAGACUGCGGGUACGAGUCCUGUACGGAACG [A40C U54A C62U] | ≤ 0.5
GUUCCGUUGGCGUAAUGGUAACGCGUCUCCCUCCUAAGGUGAAAACUGCGGGUUCGAGUCCCGUUCGGAACG [A40U G44A A65U] | 0.51
GUUCCGUUGGCGUAAUGGUAACGCGUCUCCCUCCUAAGGGGAAGACUCCGGGUUCGAGUCGCGUUCGGAACG [A40G G48C C61G A65U] | ≤ 0.5
GUUCCGUUGGCGUAAUGGUAACGCGUCUCCCUCCUAAGGUGAAGACUGCGGGUUCGAGUCCCGUACGGAACG [A40U] | 0.988
GUUCCGUUGGCGUAAUGGUAACGCGUCUCCCUCCUAAGGCGAAGACUGCGGGUUCGAGUCCCGUACGGAACG [A40C] | 1
GUUCCGUUGGCGUAAUGGUAACGCGUCUCCCUCCUAAGGGGAAGACUGCGGGUUCGAGUCCCGUACGGAACG [A40G] | 1.01
GUUCCGUUGGCGUAAUGGUAACGCGUCUCCCUCCUAAGGUGGAGACUGCGGGUUCGUGUCCCGUACGGAACG [A40U A42G A57U] | 0.576
GUUCCGUUGGCGUAAUGGUAACGCGUCUCCCUCCUAAGGGGAACACUGCGGGCUAGAGUCCCGUUCGGAACG [A40G G44C U53C C55A A65U] | ≤ 0.5
